Compounds with a hit are over-represented: about 1.6% of the library has one in this group of screens.
TRAIL sens C8: sensitizes caspase-8 expressing cells to TRAIL | NB7+C8 cells + TRAIL, ATPlite viability luminescence | AID 624354 | hit rate 1% among 360,000 | inhibition (viability loss, TRAIL sensitization), % at 10 µM;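 active = compounds causing at least 50% loss of cell viability in the single-dose screen, relative to plate controls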
FLuc inh counter: Photinus pyralis luciferase inhibition counter-screen. hit rate 1.5% among 200,000. inhibition, % at 10 µM. P08659. ATPLite firefly luciferase biochemical luminescence, 10 min;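 active = inhibition above about 50% when tested at 10 µM, limit read from the data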
Target sequence (P08659 whole entry, looked up): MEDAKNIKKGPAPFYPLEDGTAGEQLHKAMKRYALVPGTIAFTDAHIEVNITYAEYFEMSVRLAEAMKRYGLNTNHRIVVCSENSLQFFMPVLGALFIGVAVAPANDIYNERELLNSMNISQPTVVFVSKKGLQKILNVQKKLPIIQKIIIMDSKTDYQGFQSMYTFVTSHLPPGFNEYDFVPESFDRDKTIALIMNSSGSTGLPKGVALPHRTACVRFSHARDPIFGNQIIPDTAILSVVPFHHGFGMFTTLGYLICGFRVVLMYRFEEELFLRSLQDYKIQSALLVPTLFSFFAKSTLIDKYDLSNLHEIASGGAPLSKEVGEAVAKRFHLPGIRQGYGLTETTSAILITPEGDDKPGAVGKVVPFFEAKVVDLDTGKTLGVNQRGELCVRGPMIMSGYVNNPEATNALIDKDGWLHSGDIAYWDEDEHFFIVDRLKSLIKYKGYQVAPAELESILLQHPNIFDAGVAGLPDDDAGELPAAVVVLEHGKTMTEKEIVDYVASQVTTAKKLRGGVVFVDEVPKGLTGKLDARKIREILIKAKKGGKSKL
FLuc act counter: firefly luciferase counter-screen for stimulation assays; 200,000 tested, under 10 active; ATPlite luciferase biochemical, luminescence, 10 min; 0 = ATP-free wells, 1 = DMSO control; activation factor at 10 µM; P08659;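 active = luciferase activation factor, scaled between plate controls, of at least 2 with compound at 10 µM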
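Assay system: Luciferase/luciferin detection reagent, cell-free biochemical luciferase assay / Read-out: luciferase activation / Benchmarks: No-ATP low control, compound-free enzyme-plus-ATP high control / Medium: PBS buffer for ATP / Detection: luminescence measurement of luciferase light output / Schedule: 10 min at ambient temperature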
PPC-1+TRAIL kill: PPC-1 cancer cell killing with TRAIL present | AID 1443 | PPC-1 cells + TRAIL, ATPLite viability luminescence | cell killing (% activity), % at 4 µM or 5 µM | hit rate 0.41% among 220,000;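 active = cell killing above 50% in the first pass at 4 µM, then a duplicate retest at 5 µM averaging 50% or more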
A number is an active result; n = inactive; x = not tested or not shown.

SMILES	TRAIL sens C8	FLuc inh counter	FLuc act counter	PPC-1+TRAIL kill
CCC(=O)Nc1cccc(C(=O)OCC(=O)c2ccccc2Cl)c1	n	n	n	n
C[N+](C)(C)CCC(=O)N1C/C(=C/c2ccccc2)C(=O)/C(=C\c2ccccc2)C1	n	x	x	x
N/C(Cc1ccc(Cl)cc1)=N\OC(=O)c1cccc2ccccc12	68	n	n	n
Cn1c(O)c(N=NC(=O)c2ccccc2O)c2ccccc21	n	81.7	n	n
CC(=O)OC1C2CCC1C([N+]1(C)CCCCC1)CC2 (centres undefined)	n	n	n	n
Cn1c(=N)n(CC(=O)c2ccc(Cl)c(Cl)c2)c2ccccc21	66	x	x	x
O=C(/C=C/c1ccccc1Cl)Nc1cccc(S(=O)(=O)NC2=NCCCCC2)c1	n	71.3	n	n
COc1ccc(C(=O)CC(=O)c2ccccc2O)cc1	n	x	x	x
COc1ccc(C(C(=O)NC2CCCCC2)N(C(=O)CCl)c2ccc(OC)cc2)cc1 (centres undefined)	96	n	n	n
CC1(c2cccc(Br)c2)NC(=O)NC1=O (centres undefined)	n	x	x	x
O=c1c([N+](=O)[O-])cn(Cc2ccccc2)c(=O)n1Cc1ccccc1	n	x	x	x
CC1CCc2c(sc(NC(=O)c3ccccc3C(=O)O)c2C#N)C1 (centres undefined)	n	76.7	n	n
CCCCCCCCCCCCCCCC[N+](C)(C)Cc1ccc(F)cc1	54	x	x	x
O=C(Cn1cc(C(F)(F)F)ccc1=O)NC1CCCC1	n	x	x	x
COc1ccc(C(C(=O)NC2CCCCC2)N(C(=O)CCl)c2cccc(Cl)c2)cc1 (centres undefined)	96	n	n	59
CCCCn1c(N)c(N(CC(C)C)C(=O)CCNC(=O)c2ccc(Br)cc2)c(=O)[nH]c1=O	n	x	x	x
C=Cc1ncc(OC)c2c1[nH]c1ccccc12	66	x	x	x
Oc1cc(NCc2ccc(F)cc2)cc2cccnc12	54.2	x	x	x
COCCn1c(C)cc(C(=O)COC(=O)c2ccc(Cl)c(S(N)(=O)=O)c2)c1C	62	x	x	x
COc1ccccc1-c1nnc(NC(=O)C(C)Sc2nncn2C)s1 (centres undefined)	n	n	n	n
COc1ccccc1N1CCN(C2=Nc3cccc4cccc2c34)CC1	66.8	77.8	n	n
CCOc1cccc(C(=O)Nc2ccc3c(c2)OCCO3)c1	59.2	x	x	x
COc1ccc(NC(=O)c2ccc(-c3csc(C)n3)cc2)cc1	n	x	x	x
CC(C)NC(=S)N/N=C/c1sc(N2CCCCC2)nc1-c1cccs1	n	53	n	n
COCCn1c(C)cc(C(=O)COC(=O)c2ccc[nH]c2=O)c1C	n	84	n	n
SMILES	TRAIL sens C8	FLuc inh counter	FLuc act counter	PPC-1+TRAIL kill
CC(C)(C)c1ccc(/C=C2\SC(=O)N(CCNC(=O)c3cccc(S(=O)(=O)N4CCOCC4)c3)C2=O)cc1	57.6	68.7	n	n
Cn1c(NC(=O)c2ccc(F)cc2)nc2ccccc21	64.3	x	x	x
O=C(/C=C/Nc1ccccc1C(=O)O)c1cccs1	n	64.7	n	n
COc1ccc(OCC(=O)N/N=C(\C)c2ccc(-n3ccnc3)cc2)cc1	n	57	n	n
O=C(N/N=C/c1ccc(OC(F)F)cc1)C1=COCCO1	n	68	n	n
NC(=O)CC(NC(=O)c1ccc(Br)cc1)c1ccc(N2CCCCCC2)c([N+](=O)[O-])c1 (centres undefined)	n	x	x	x
CC(C)=C[C@H]1C[C@H](C)[C@H]2CC[C@H](C)c3c(O[C@@H]4OC[C@@H](O)[C@H](O)C4O)c(O)c(C)c1c32 (some centres undefined)	n	x	x	x
Cc1cc(NC(=O)c2ccccc2-c2ccccc2C(=O)O)no1	n	n	n	50.3
CC(C)c1ccc(/C=C/c2ccc(=O)n(C)n2)cc1	62.3	83.4	n	n
O=C(/C(C=Nc1ccc(F)cc1)=C(/O)c1ccco1)C(F)(F)F	n	79	n	n
CCc1nc2c(OCc3ccc(Cl)cc3)cccn2c1N(C)C(=O)c1ccco1	n	x	x	x
CC1CCN(C(=S)Nc2ccc(SC(F)F)cc2)CC1	n	66	n	n
O=C(Nc1ccncc1)c1ccc2c(c1)OCCO2	n	n	n	n
Cc1c(NC(=O)C(C)OC(=O)/C=C/c2ccc3c(c2)OCO3)c(=O)n(-c2ccccc2)n1C (centres undefined)	n	n	n	n
CCc1ccc(Nc2n[n+](-c3ccccc3)c(-c3ccc(N(CC)CC)cc3)s2)cc1	53	x	x	x
O=C(C[n+]1cccc(/C=N/O)c1)NC(=O)Nc1ccccc1	n	x	x	x
CCCN(C(=O)COc1ccc(C(C)=O)cc1OC)C1CCS(=O)(=O)C1 (centres undefined)	n	x	x	x
CCN1/C(=C/c2ccc3cc(C)ccc3[n+]2CC)Sc2ccccc21	n	n	n	66.3
COc1ccc(C(=O)Nc2nc3ccc(OC)cc3s2)cc1	n	x	x	x
CCCOc1ccc(F)cc1-c1cc(C(=O)Nc2ccc(OC)cc2C)[nH]n1	n	x	x	x
COC1=Nc2ccccc2/C=C\c2ccccc21	n	x	x	x
COc1cc2cc3c(N)c(C(=O)NCc4ccco4)sc3nc2cc1OC	n	n	n	n
CCc1ccc(CNCc2ccc(F)cc2)cc1	n	n	n	66.1
CCOc1ccc(OCC(=O)Nc2cccc(S(=O)(=O)NC3=NCCC3)c2)cc1	62.8	x	x	x
O=C(CN(c1ccccc1Cl)S(=O)(=O)c1ccccc1)NC1CC2CCC1C2 (centres undefined)	n	x	x	x
SMILES	TRAIL sens C8	FLuc inh counter	FLuc act counter	PPC-1+TRAIL kill
Cc1cccc(OCC(=O)O/N=C(\N)c2ccccn2)c1	n	n	n	n
O=C(OCN1C(=O)c2ccccc2C1=O)c1cc(S(=O)(=O)N2CCOCC2)ccc1F	n	x	x	x
COc1cc(OC)c(C(=O)Nc2cccnc2)cc1OC	n	x	x	x
O=C(O)c1ccc(/C=N/NC(=O)c2ccc(F)cc2)cc1	n	x	x	n
CC(C)CC(=O)/C(=C/c1ccc(N(C)C)cc1)n1cncn1	n	x	x	x
Cc1ccc2nc3sc(C(=O)NCc4ccco4)c(N)c3cc2c1	n	50	n	n
O=C1CC(C(=O)N2CCc3ccccc32)CN1c1ccc(F)cc1 (centres undefined)	n	x	x	x
CC(C)(C)c1ccc(C(=O)O/N=C(\N)c2ccccn2)cc1	98	x	x	x
Nc1ccc2nc(-c3ccc(Cl)cc3)[nH]c2c1	n	75	n	n
CC1=NNC(=O)C1CC(=O)N/N=C/C(Br)=C/c1ccccc1 (centres undefined)	n	x	x	n
CCN(CC)c1ccc(/C=C/c2nc3ccccc3s2)cc1	x	64.2	n	n
CSc1ccc(CN2CCN(C(C)C)C(CCO)C2)cc1 (centres undefined)	n	n	n	n
Cc1oc(-c2nc3ccccc3n2C)cc1C(=O)c1ccccc1	80	90	n	n
CN(C)c1ccc(N=Nc2ccccc2C(=O)OCC(=O)NC2CCCC2)cc1	n	59	n	n
COc1ccc(C#Cc2ccc3c(c2)c(=O)c2ccccc2n3C)cc1	n	x	x	x
FC(F)Oc1ccc(NC(=S)N2CCc3ccccc32)cc1	n	n	n	n
O=C(CO)c1c[nH]c2ccccc12	n	x	x	x
COc1ccccc1NC(=O)Nc1ccc2c(c1)nnn2C	54.2	n	n	n
COc1cc2c3nnc(-c4ccc(F)cc4)c-3cn(Cc3ccc(F)cc3)c2cc1OC	n	n	n	n
CN=CC1=C(O)c2ccccc2C1=O	n	n	n	n
CN1CCN(NC(=O)c2cc(Br)ccc2Cl)CC1	n	n	n	n
C=CCSc1nnc(-c2ccc(Cl)cc2Cl)o1	n	59	n	n
O=C(Nc1cccc(-c2ccc(N3CCOCC3)nn2)c1)c1ccc(F)cc1F	51	x	x	x
CCOC(=O)C(=O)N=Nc1c(O)n(C)c2ccccc12	n	n	n	n

Compound activity as filed in PubChem BioAssay.
